Assay results from different studies.
Compare with care: the assays were run in different laboratories.
Target: Ephrin type-B receptor 4 (EPHB4, Homo sapiens, UniProt P54760)
Sequence (P54760 16-987, as in one of the studies): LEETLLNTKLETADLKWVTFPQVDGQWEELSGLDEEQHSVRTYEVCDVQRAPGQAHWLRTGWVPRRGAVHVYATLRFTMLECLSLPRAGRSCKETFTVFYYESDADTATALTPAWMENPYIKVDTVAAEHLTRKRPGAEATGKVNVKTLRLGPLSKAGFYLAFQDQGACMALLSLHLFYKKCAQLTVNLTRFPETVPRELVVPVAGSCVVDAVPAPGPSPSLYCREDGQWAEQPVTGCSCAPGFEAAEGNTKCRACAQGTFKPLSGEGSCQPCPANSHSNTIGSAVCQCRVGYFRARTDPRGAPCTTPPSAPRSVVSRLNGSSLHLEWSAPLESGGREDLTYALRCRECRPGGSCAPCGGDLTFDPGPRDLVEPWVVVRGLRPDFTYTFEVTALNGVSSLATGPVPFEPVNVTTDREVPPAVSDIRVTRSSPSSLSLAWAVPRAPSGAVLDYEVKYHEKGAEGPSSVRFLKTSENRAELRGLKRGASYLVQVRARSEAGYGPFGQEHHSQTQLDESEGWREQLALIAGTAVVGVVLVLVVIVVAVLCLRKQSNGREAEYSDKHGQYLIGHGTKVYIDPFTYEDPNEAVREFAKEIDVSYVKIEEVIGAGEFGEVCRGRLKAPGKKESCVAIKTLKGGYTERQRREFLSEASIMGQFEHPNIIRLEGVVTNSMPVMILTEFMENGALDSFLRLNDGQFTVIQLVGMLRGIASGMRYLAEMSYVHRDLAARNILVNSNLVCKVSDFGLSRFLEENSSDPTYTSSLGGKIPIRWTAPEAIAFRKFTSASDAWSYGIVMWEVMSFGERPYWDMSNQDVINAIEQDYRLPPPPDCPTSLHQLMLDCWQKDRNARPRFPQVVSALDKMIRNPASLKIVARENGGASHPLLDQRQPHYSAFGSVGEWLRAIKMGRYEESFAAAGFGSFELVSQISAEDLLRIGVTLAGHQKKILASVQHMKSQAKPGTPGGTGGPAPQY

| SMILES | read-out | technique | tested at | remaining binding |
| --- | --- | --- | --- | --- |
| COc1ccnn2ncc(-c3ccnc(N(C)C)n3)c12 | binding |  | 1 µM | 86% |
| COc1cnc(Nc2cccc(S(N)(=O)=O)c2)nc1N1CCN(c2ccccc2)C(=O)C1 | binding | competition with immobilised ligand | 1 µM | 100% |
| CCC(=O)N[C@H]1CC[C@@H](C(=O)N(C)c2ccc(-c3nc4ccccc4o3)cc2)C1 | cell-free assay | competition with immobilised ligand | 1 µM | 73% |
| Cc1cnc(Nc2ccc(C(=O)N3CCC(N4CCCC4)CC3)cc2)nc1-c1cc2ccccc2s1 | binding | competition with immobilised ligand | 1 µM | 27% |
| COc1cnc(Nc2cccc(S(N)(=O)=O)c2)nc1N1CCN(c2ccccc2)CC1 | binding | competition with immobilised ligand | 1 µM | 96% |
| CN(C)c1nccc(-c2cnn3ncccc23)n1 | binding |  | 1 µM | 100% |
| O=C(NCC1CCOCC1)c1n[nH]cc1NC(=O)c1c(F)cccc1F | binding | competition with immobilised ligand | 1 µM | 100% |
| c1cncc(-c2cccc(Nc3nccc(NC4CCCCC4)n3)c2)c1 | binding | competition with immobilised ligand | 10 µM | 89% |
| C[C@H]1CCN(c2nccc(-c3cnn4ncccc34)n2)C1 | binding |  | 1 µM | 100% |
| C[C@H](c1ccc(F)cc1)N(Cc1cccc(C(=O)O)c1)C(=O)c1cnc2ccccc2c1 | cell-free assay | competition with immobilised ligand | 1 µM | 100% |
| O=C(NCCCN1CCOCC1)c1ccc(Nc2ncc(Cl)c(-c3ccc(Cl)s3)n2)cc1 | binding | competition with immobilised ligand | 1 µM | 91% |
| Cc1cnn2ncc(-c3ccnc(N(C)C)n3)c2c1 | binding |  | 1 µM | 94% |
| Cn1cc(Cl)c2c(Oc3c(F)cc(Nc4cc(Cl)nc(N)n4)cc3F)ccnc21 | cell-free assay | competition with immobilised ligand | 0.1 µM | 100% |
| N[C@@H]1CCN(c2nccc(-c3cnn4ncccc34)n2)C1 | binding |  | 1 µM | 100% |
| CCOC(=O)c1cc2cc(-c3cc(C(=O)NCc4ccc(C(=O)O)cc4)nn3C)ccc2[nH]1 | cell-free assay | competition with immobilised ligand | 0.1 µM | 99% |
| FC(F)(F)Oc1cccc(-c2cnc3ccc(-c4ccncc4)nn23)c1 | cell-free assay | competition with immobilised ligand | 5 µM | 87% |
| Nc1ncc2c(n1)-c1c([nH]c3ccc(C#CC4CC4)cc13)CCCC2 | binding | competition with immobilised ligand | 1 µM | 100% |
| CC1=C(C#N)C(c2ccc3c(c2)c(NC(=O)c2ccccc2C)nn3C)C(C#N)=C(C)N1 | cell-free assay | competition with immobilised ligand | 1 µM | 97% |
| CN(C)c1nccc(-c2cnc3ncccn23)n1 | binding |  | 1 µM | 100% |
| Cc1cc(C)c(-n2ccn3nc(-c4cccnc4)cc23)cc1NC(=O)c1cc(C#N)cc(S(F)(F)(F)(F)F)c1 | cell-free assay | competition with immobilised ligand | 0.1 µM | 99.6% |
| O=C(c1ccc(Nc2nccc(-c3cc4ccccc4s3)n2)cc1)N1CCC(N2CCCC2)CC1 | binding | competition with immobilised ligand | 1 µM | 87% |
